Laboratory results: ChEMBL document CHEMBL4373711, “Development of 3,5-Dinitrophenyl-Containing 1,2,4-Triazoles and Their Trifluoromethyl Analogues as Highly Efficient Antitubercular Agents Inhibiting Decaprenylphosphoryl-β-d-ribofuranose 2'-Oxidase” (J Med Chem, 2019)
Converted amounts (≈) assume the structure as drawn. The source made the active and inactive calls. No cut-off for these calls is given here.

What was measured:
Pseudomonas aeruginosa = assay: Antibacterial activity against Pseudomonas aeruginosa ATCC 27853 CCM 3955 at highest concentration measured after 24 to 48 hrs by alamar blue dye based broth microdilution assay; format: functional, organism-based
Serratia marcescens = assay: Antibacterial activity against Serratia marcescens at highest concentration measured after 24 to 48 hrs by alamar blue dye based broth microdilution assay; format: functional, organism-based
Aspergillus fumigatus = assay: Antifungal activity against Aspergillus fumigatus ATCC 204305 at highest concentration measured after 24 to 48 hrs by alamar blue dye based broth microdilution assay; format: functional, organism-based
Enterococcus faecalis = assay: Antibacterial activity against Enterococcus faecalis ATCC 29212 CCM 4224 at highest concentration measured after 24 to 48 hrs by alamar blue dye based broth microdilution assay; format: functional, organism-based
Mycobacterium avium [1] = assay: Antimycobacterial activity against Mycobacterium avium CNCTC My 330/88 after 14 days; format: functional; settings: CNCTC My 330/88, 336 h
How it was run: (§1)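 M. avium was tested by microdilution in Šula's semisynthetic medium, with compounds dissolved in DMSO and serially diluted from 1000 down to 1. Inoculum was a 1.0 McFarland suspension diluted 10-5. Plates were incubated at 37 °C and read at 14 and 21 days. […] Isoniazid and rifampicin served as standards.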

Mycobacterium kansasii [2] = assay: Antimycobacterial activity against Mycobacterium kansasii 6509/96 after 14 days; format: functional; settings: 6509/96, 336 h
How it was run: (§2)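 Microdilution in Šula's semisynthetic medium; compounds in DMSO at 32–0.03 µM. Inoculum from 1.0 McFarland suspension diluted 10-4. […] Isoniazid and rifampicin as reference drugs.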

Staphylococcus aureus [3] = assay: Antibacterial activity against methicillin-resistant Staphylococcus aureus subsp. aureus ATCC 43300 CCM 4750 at highest concentration measured after 24 to 48 hrs by alamar blue dye based broth microdilution assay; format: functional, organism-based
Candida albicans = assay: Antifungal activity against Candida albicans ATCC 24433 CCM 8320 at highest concentration measured after 24 to 48 hrs by alamar blue dye based broth microdilution assay; format: functional, organism-based
Mycobacterium kansasii [4] = assay: Antimycobacterial activity against Mycobacterium kansasii 6509/96 after 21 days; format: functional; settings: 6509/96, 504 h; how it was run: as §2
[5] = test system: Trichophyton interdigitale; assay: Antifungal activity against Trichophyton interdigitale ATCC 9533 CCM 8377 at highest concentration measured after 72 to 120 hrs by alamar blue dye based broth microdilution assay; format: functional
[6] = test system: Mycobacterium tuberculosis; assay: Antimycobacterial activity against Mycobacterium tuberculosis H37Rv CNCTC My 331/88 after 21 days; format: functional; settings: H37Rv CNCTC My 331/88, 504 h
How it was run: (§3)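 M. tuberculosis strains (H37Rv and clinical MDR/XDR isolates) tested by microdilution in Šula's semisynthetic medium. Compounds were dissolved in DMSO and tested at 32 to 0.03 µM in twofold steps. Inoculum was a 1.0 McFarland suspension diluted 10-3. Plates were incubated at 37 °C and read at 14 and 21 days.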

Klebsiella pneumoniae = assay: Antibacterial activity against Klebsiella pneumoniae at highest concentration measured after 24 to 48 hrs by alamar blue dye based broth microdilution assay; format: functional, organism-based
Candida tropicalis = assay: Antifungal activity against Candida tropicalis ATCC 750 CCM 8264 at highest concentration measured after 24 to 48 hrs by alamar blue dye based broth microdilution assay; format: functional, organism-based
Mycobacterium avium [7] = assay: Antimycobacterial activity against Mycobacterium avium CNCTC My 330/88 after 21 days; format: functional; settings: CNCTC My 330/88, 504 h; how it was run: as §1
Mycobacterium kansasii [8] = assay: Antimycobacterial activity against Mycobacterium kansasii CNCTC My 235/80 after 7 days; format: functional; settings: CNCTC My 235/80, 168 h; how it was run: as §2
[9] = test system: Mycobacterium tuberculosis; assay: Antimycobacterial activity against Mycobacterium tuberculosis H37Rv CNCTC My 331/88 after 14 days; format: functional; settings: H37Rv CNCTC My 331/88, 336 h; how it was run: as §3
Mycobacterium kansasii [10] = assay: Antimycobacterial activity against Mycobacterium kansasii 6509/96 after 7 days; format: functional; settings: 6509/96, 168 h; how it was run: as §2
Staphylococcus aureus [11] = assay: Antibacterial activity against Staphylococcus aureus subsp. aureus ATCC 29213 CCM 4223 at highest concentration measured after 24 to 48 hrs by alamar blue dye based broth microdilution assay; format: functional, organism-based
Pichia kudriavzevii = assay: Antifungal activity against Candida krusei ATCC 6258 CCM8271 at highest concentration measured after 24 to 48 hrs by alamar blue dye based broth microdilution assay; format: functional, organism-based
Lichtheimia corymbifera = assay: Antifungal activity against Lichtheimia corymbifera CCM 8077 at highest concentration measured after 24 to 48 hrs by alamar blue dye based broth microdilution assay; format: functional, organism-based
Mycobacterium kansasii [12] = assay: Antimycobacterial activity against Mycobacterium kansasii CNCTC My 235/80 after 14 days; format: functional; settings: CNCTC My 235/80, 336 h; how it was run: as §2
Candida parapsilosis = assay: Antifungal activity against Candida parapsilosis ATCC 22019 CCM 8260 at highest concentration measured after 24 to 48 hrs by alamar blue dye based broth microdilution assay; format: functional, organism-based
Mycobacterium kansasii [13] = assay: Antimycobacterial activity against Mycobacterium kansasii CNCTC My 235/80 after 21 days; format: functional; settings: CNCTC My 235/80, 504 h; how it was run: as §2
Aspergillus flavus = assay: Antifungal activity against Aspergillus flavus CCM 8363 at highest concentration measured after 24 to 48 hrs by alamar blue dye based broth microdilution assay; format: functional, organism-based
Escherichia coli = assay: Antibacterial activity against Escherichia coli ATCC 25922 CCM 3954 at highest concentration measured after 24 to 48 hrs by alamar blue dye based broth microdilution assay; format: functional, organism-based
[14] = test system: Staphylococcus epidermidis; assay: Antibacterial activity against Staphylococcus epidermidis at highest concentration measured after 24 to 48 hrs by alamar blue dye based broth microdilution assay; format: functional, organism-based

COc1ccc(-c2nnc(SCc3cc([N+](=O)[O-])cc(C(F)(F)F)c3)n2Cc2ccccc2)cc1
Activity (Pseudomonas aeruginosa): inactive
Activity (Serratia marcescens): inactive
Activity (Aspergillus fumigatus): inactive
Activity (Enterococcus faecalis): inactive
MIC99 (Mycobacterium avium [1]): 250 µM (≈ 125 µg/mL)
MIC99 (Mycobacterium kansasii [2]): > 32 µM
Activity (Staphylococcus aureus [3]): inactive
Activity (Candida albicans): inactive
MIC99 (Mycobacterium kansasii [4]): > 32 µM
Activity [5]: inactive
MIC99 [6]: > 32 µM
Activity (Klebsiella pneumoniae): inactive
Activity (Candida tropicalis): inactive
MIC99 (Mycobacterium avium [7]): 250 µM (≈ 125 µg/mL)
MIC99 (Mycobacterium kansasii [8]): 32 µM (≈ 16 µg/mL)
MIC99 [9]: 32 µM (≈ 16 µg/mL)
MIC99 (Mycobacterium kansasii [10]): > 32 µM
Activity (Staphylococcus aureus [11]): inactive
Activity (Pichia kudriavzevii): inactive
Activity (Lichtheimia corymbifera): inactive
MIC99 (Mycobacterium kansasii [12]): > 32 µM
Activity (Candida parapsilosis): inactive
MIC99 (Mycobacterium kansasii [13]): > 32 µM
Activity (Aspergillus flavus): inactive
Activity (Escherichia coli): inactive
Activity [14]: inactive

CCCCCCCCCCCc1nnc(SCc2cc([N+](=O)[O-])cc([N+](=O)[O-])c2)n1Cc1ccccc1
Activity (Pseudomonas aeruginosa): inactive
Activity (Serratia marcescens): inactive
Activity (Aspergillus fumigatus): inactive
Activity (Enterococcus faecalis): inactive
MIC99 (Mycobacterium avium [1]): 250 µM (≈ 131 µg/mL)
MIC99 (Mycobacterium kansasii [2]): 4 µM (≈ 2.1 µg/mL)
Activity (Staphylococcus aureus [3]): inactive
Activity (Candida albicans): inactive
MIC99 (Mycobacterium kansasii [4]): 8 µM (≈ 4.21 µg/mL)
Activity [5]: inactive
MIC99 [6]: 4 µM (≈ 2.1 µg/mL)
Activity (Klebsiella pneumoniae): inactive
Activity (Candida tropicalis): inactive
MIC99 (Mycobacterium avium [7]): 250 µM (≈ 131 µg/mL)
MIC99 (Mycobacterium kansasii [8]): 2 µM (≈ 1.05 µg/mL)
MIC99 [9]: 4 µM (≈ 2.1 µg/mL)
MIC99 (Mycobacterium kansasii [10]): 2 µM (≈ 1.05 µg/mL)
Activity (Staphylococcus aureus [11]): inactive
Activity (Pichia kudriavzevii): inactive
Activity (Lichtheimia corymbifera): inactive
MIC99 (Mycobacterium kansasii [12]): 4 µM (≈ 2.1 µg/mL)
Activity (Candida parapsilosis): inactive
MIC99 (Mycobacterium kansasii [13]): 4 µM (≈ 2.1 µg/mL)
Activity (Aspergillus flavus): inactive
Activity (Escherichia coli): inactive
Activity [14]: inactive

COc1ccc(-c2nnc(SCc3cc([N+](=O)[O-])cc([N+](=O)[O-])c3)n2Cc2ccccc2)cc1
Activity (Pseudomonas aeruginosa): inactive
Activity (Serratia marcescens): inactive
Activity (Aspergillus fumigatus): inactive
Activity (Enterococcus faecalis): inactive
MIC99 (Mycobacterium avium [1]): 250 µM (≈ 119 µg/mL)
MIC99 (Mycobacterium kansasii [2]): 8 µM (≈ 3.82 µg/mL)
Activity (Staphylococcus aureus [3]): inactive
Activity (Candida albicans): inactive
MIC99 (Mycobacterium kansasii [4]): 8 µM (≈ 3.82 µg/mL)
Activity [5]: inactive
MIC99 [6]: 4 µM (≈ 1.91 µg/mL)
Activity (Klebsiella pneumoniae): inactive
Activity (Candida tropicalis): inactive
MIC99 (Mycobacterium avium [7]): 250 µM (≈ 119 µg/mL)
MIC99 (Mycobacterium kansasii [8]): 4 µM (≈ 1.91 µg/mL)
MIC99 [9]: 4 µM (≈ 1.91 µg/mL)
MIC99 (Mycobacterium kansasii [10]): 8 µM (≈ 3.82 µg/mL)
Activity (Staphylococcus aureus [11]): inactive
Activity (Pichia kudriavzevii): inactive
Activity (Lichtheimia corymbifera): inactive
MIC99 (Mycobacterium kansasii [12]): 8 µM (≈ 3.82 µg/mL)
Activity (Candida parapsilosis): inactive
MIC99 (Mycobacterium kansasii [13]): 8 µM (≈ 3.82 µg/mL)
Activity (Aspergillus flavus): inactive
Activity (Escherichia coli): inactive
Activity [14]: inactive

CCCCCCCCCCCCn1c(SCc2cc([N+](=O)[O-])cc([N+](=O)[O-])c2)nnc1-c1ccccc1
Activity (Pseudomonas aeruginosa): inactive
Activity (Serratia marcescens): inactive
Activity (Aspergillus fumigatus): inactive
Activity (Enterococcus faecalis): inactive
MIC99 (Mycobacterium avium [1]): 250 µM (≈ 131 µg/mL)
MIC99 (Mycobacterium kansasii [2]): 4 µM (≈ 2.1 µg/mL)
Activity (Staphylococcus aureus [3]): inactive
Activity (Candida albicans): inactive
MIC99 (Mycobacterium kansasii [4]): 4 µM (≈ 2.1 µg/mL)
Activity [5]: inactive
MIC99 [6]: 4 µM (≈ 2.1 µg/mL)
Activity (Klebsiella pneumoniae): inactive
Activity (Candida tropicalis): inactive
MIC99 (Mycobacterium avium [7]): 250 µM (≈ 131 µg/mL)
MIC99 (Mycobacterium kansasii [8]): 2 µM (≈ 1.05 µg/mL)
MIC99 [9]: 2 µM (≈ 1.05 µg/mL)
MIC99 (Mycobacterium kansasii [10]): 2 µM (≈ 1.05 µg/mL)
Activity (Staphylococcus aureus [11]): inactive
Activity (Pichia kudriavzevii): inactive
Activity (Lichtheimia corymbifera): inactive
MIC99 (Mycobacterium kansasii [12]): 2 µM (≈ 1.05 µg/mL)
Activity (Candida parapsilosis): inactive
MIC99 (Mycobacterium kansasii [13]): 4 µM (≈ 2.1 µg/mL)
Activity (Aspergillus flavus): inactive
Activity (Escherichia coli): inactive
Activity [14]: inactive

O=[N+]([O-])c1cc(-c2nnc(SCc3ccccc3)n2Cc2ccc(Cl)cc2Cl)cc([N+](=O)[O-])c1
Activity (Pseudomonas aeruginosa): inactive
Activity (Serratia marcescens): inactive
Activity (Aspergillus fumigatus): inactive
Activity (Enterococcus faecalis): inactive
MIC99 (Mycobacterium avium [1]): 16 µM (≈ 8.26 µg/mL)
MIC99 (Mycobacterium kansasii [2]): 4 µM (≈ 2.07 µg/mL)
Activity (Staphylococcus aureus [3]): inactive
Activity (Candida albicans): inactive
MIC99 (Mycobacterium kansasii [4]): 4 µM (≈ 2.07 µg/mL)
Activity [5]: inactive
MIC99 [6]: 2 µM (≈ 1.03 µg/mL)
Activity (Klebsiella pneumoniae): inactive
Activity (Candida tropicalis): inactive
MIC99 (Mycobacterium avium [7]): 16 µM (≈ 8.26 µg/mL)
MIC99 (Mycobacterium kansasii [8]): 2 µM (≈ 1.03 µg/mL)
MIC99 [9]: 2 µM (≈ 1.03 µg/mL)
MIC99 (Mycobacterium kansasii [10]): 4 µM (≈ 2.07 µg/mL)
Activity (Staphylococcus aureus [11]): inactive
Activity (Pichia kudriavzevii): inactive
Activity (Lichtheimia corymbifera): inactive
MIC99 (Mycobacterium kansasii [12]): 4 µM (≈ 2.07 µg/mL)
Activity (Candida parapsilosis): inactive
MIC99 (Mycobacterium kansasii [13]): 4 µM (≈ 2.07 µg/mL)
Activity (Aspergillus flavus): inactive
Activity (Escherichia coli): inactive
Activity [14]: inactive
